Assay results reported in ChEMBL document CHEMBL1138784, “Rational design, synthesis, and biological evaluation of bis(pyrimido[5,6,1-de]acridines) and bis(pyrazolo[3,4,5-kl]acridine-5-carboxamides) as new anticancer agents” (J Med Chem, 2004).

What was measured:
[1] = Cytotoxicity against human H460M cancer cell line was determined after 144 hr; assay type: functional, cell-based; conditions: Cancer cell lines
Outline: (§1)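 MTT colorimetric assay. Cells seeded by growth characteristics and preincubated 24 h, then exposed to drug for 1 h or 144 h at 37 °C, 5% CO2. H460M, MKN45 and PC-3 were grown in RPMI 1640 with 10% FCS. HCT116 was grown in D-MEM with 10% FBS and 2 mM glutamine.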

MKN-45 = experiment: Cytotoxicity against human MKN45 cancer cell line was determined after 144 hr; assay type: functional, cell-based; conditions: MKN-45, 144 h; outline: as §1
LoVo [2] = experiment: Ratio of IC50 against sensitive LoVo cell line and that of doxorubicin resistance LoVo cell line was determined after 1 hr exposure; assay type: functional, Homo sapiens
LoVo [3] = experiment: Cytotoxicity against doxorubicin resistant LoVo cell line was determined against 144 hrs; assay type: functional, cell-based; conditions: Homo sapiens
Outline: (§2)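 MTT assay on doxorubicin-sensitive LoVo and resistant LoVo/Dx cells, 24 h preincubation, then 1 h or 144 h drug exposure at 37 °C, 5% CO2. IC50 in nM. Resistance index is IC50 on LoVo/Dx divided by IC50 on LoVo.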

Nucleic Acid = experiment: Binding site preference is determined as the ratio of Poly (dA-dT)2 to Poly (dG-dC)2; assay type: nucleic-acid assay
Outline: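 Ethidium displacement fluorometry at pH 7.0 (10 mM Na2HPO4, 10 mM NaH2PO4, 1 mM EDTA) with 1.26 μM ethidium bromide and 1 μM [poly(dA-dT)]2 or [poly(dG-dC)]2, 20 °C. Ex 546 nm, em 595 nm, drug added serially from a DMSO stock. Preference taken from the [AT]/[GC] ratio of C50 values, counted significant only below 0.7 or above 1.3.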

SNB-19 [4] = experiment: Percent growth of CNS SNB-19 cell line was determined at 10e-5 M concentration after 48 hr of exposing; assay type: functional, Homo sapiens
Outline: (§3)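 NCI sulforhodamine B screen. Cells seeded by growth rate, 24 h drug-free, then 48 h exposure to 10^-8, 10^-6 or 10^-5 M. Protein-stain optical density expressed as percent growth relative to untreated control (100%); negative values indicate cell kill.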

HCT-116 = experiment: Cytotoxicity against human HCT116 cancer cell line was determined after 144 hr; assay type: functional, cell-based; conditions: HCT-116, 144 h; outline: as §1
DU-145 [5] = experiment: Percent growth of prostate DU-145 cell line was determined at 10e-6 M concentration after 48 hr of exposing; assay type: functional, Homo sapiens
DU-145 [6] = experiment: Percent growth of prostate DU-145 cell line was determined at 10e-8 M concentration after 48 h of exposing; assay type: functional, Homo sapiens
[7] = Percent growth of melanoma LOX IMV1 cell line was determined at 10e-5 M concentration after 48 hr of exposing; assay type: functional, Homo sapiens; outline: as §3
[8] = Percent growth of melanoma LOX IMV1 cell line was determined at 10e-6 M concentration after 48 hr of exposing; assay type: functional, Homo sapiens; outline: as §3
[9] = Percent growth of melanoma LOX IMV1 cell line was determined at 10e-8 M concentration after 48 hr of exposing; assay type: functional, Homo sapiens; outline: as §3
LoVo [10] = experiment: (§4) Cytotoxicity against doxorubicin resistant LoVo cell line was determined against 1 hour; assay type: functional, cell-based; conditions: Homo sapiens; outline: as §2
PC-3 = experiment: Cytotoxicity against human PC3 cancer cell line was determined after 144 hr; assay type: functional, cell-based; conditions: PC-3, 144 h; outline: as §1
LoVo [11] = experiment: Cytotoxicity against human LoVo cancer cell line was determined after 144 hr; assay type: functional, cell-based; outline: as §2
SNB-19 [12] = experiment: Percent growth of CNS SNB-19 cell line was determined at 10e-6 M concentration after 48 hr of exposing; assay type: functional, Homo sapiens; outline: as §3
SNB-19 [13] = experiment: Percent growth of CNS SNB-19 cell line was determined at 10e-8 M concentration after 48 hr of exposing; assay type: functional, Homo sapiens; outline: as §3
786-0 [14] = experiment: Percent growth of renal 786-O cell line was determined at 10e-5 M concentration after 48 hr of exposing; assay type: functional, Homo sapiens; outline: as §3
786-0 [15] = experiment: Percent growth of renal 786-O cell line was determined at 10e-6 M concentration after 48 h of exposing; assay type: functional, Homo sapiens; outline: as §3
786-0 [16] = experiment: Percent growth of renal 786-O cell line was determined at 10e-8 M concentration after 48 h of exposing; assay type: functional, Homo sapiens; outline: as §3
MCF7 [17] = experiment: Percent growth of breast MCF-7 cell line was determined at 10e-6 M concentration after 48 h of exposing; assay type: functional, Homo sapiens
MCF7 [18] = experiment: Percent growth of breast MCF-7 cell line was determined at 10e-8 M concentration after 48 hr of exposing; assay type: functional, Homo sapiens
SW-620 [19] = experiment: Percent growth of colon SW-620 cell line was determined at 10e-5 M concentration after 48 hr of exposing; assay type: functional, Homo sapiens; outline: as §3
SW-620 [20] = experiment: Percent growth of colon SW-620 cell line was determined at 10e-6 M concentration after 48 hr of exposing; assay type: functional, Homo sapiens; outline: as §3
SW-620 [21] = experiment: Percent growth of colon SW-620 cell line was determined at 10e-8 M concentration after 48 hr of exposing; assay type: functional, Homo sapiens; outline: as §3
NCI-H460 [22] = experiment: Percent growth of lung NCI-H460 cell line was determined at 10e-5 M concentration after 48 hr of exposing; assay type: functional, Homo sapiens; outline: as §3
NCI-H460 [23] = experiment: Percent growth of lung NCI-H460 cell line was determined at 10e-6 M concentration after 48 hr of exposing; assay type: functional, Homo sapiens; outline: as §3
NCI-H460 [24] = experiment: Percent growth of lung NCI-H460 cell line was determined at 10e-8 M concentration after 48 hr of exposing; assay type: functional, Homo sapiens; outline: as §3
MOLT-4 [25] = experiment: Percent growth of leukemia MOLT-4 cell line was determined at 10e-5 M concentration after 48 hr of exposing; assay type: functional, Homo sapiens; outline: as §3
MOLT-4 [26] = experiment: Percent growth of leukemia MOLT-4 cell line was determined at 10e-6 M concentration after 48 h of exposing; assay type: functional, Homo sapiens; outline: as §3
MOLT-4 [27] = experiment: Percent growth of leukemia MOLT-4 cell line was determined at 10e-8 M concentration after 48 hr of exposing; assay type: functional, Homo sapiens; outline: as §3
OVCAR-4 [28] = experiment: Percent growth of ovarian OVCAR-4 cell line was determined at 10e-5 M concentration after 48 hr of exposing; assay type: functional, Homo sapiens; outline: as §3
OVCAR-4 [29] = experiment: Percent growth of ovarian OVCAR-4 cell line was determined at 10e-6 M concentration after 48 hr of exposing; assay type: functional, Homo sapiens; outline: as §3
OVCAR-4 [30] = experiment: Percent growth of ovarian OVCAR-4 cell line was determined at 10e-8 M concentration after 48 hr of exposing; assay type: functional, Homo sapiens; outline: as §3
DU-145 [31] = experiment: Percent growth of prostate DU-145 cell line was determined at 10e-5 M concentration after 48 hr of exposing; assay type: functional, Homo sapiens
[32] = Cytotoxicity against human LoVo cancer cell line was determined after 1 hr; assay type: cell-based; outline: as §2
[33] = Cytotoxicity against human H460M cancer cell line was determined after 1 hr; assay type: cell-based; conditions: Cancer cell lines; outline: as §1
[34] = Cytotoxicity against human MKN45 cancer cell line was determined after 1 hr; assay type: cell-based; conditions: Cancer cell lines; outline: as §1
[35] = Cytotoxicity against human HCT116 cancer cell line was determined after 1 hr; assay type: cell-based; conditions: HCT-116, 1 h; outline: as §1
HT-29 = experiment: Cytotoxicity is determined as the concentration required to inhibit the growth of human colon adenocarcinoma (HT-29) cell line; assay type: functional, cell-based
MCF7 [36] = experiment: Percent growth of breast MCF-7 cell line was determined at 10e-5 M concentration after 48 hr of exposing; assay type: functional, Homo sapiens
[37] = Cytotoxicity against human PC3 cancer cell line was determined after 1 hr; assay type: cell-based; conditions: Cancer cell lines; outline: as §1
[38] = as §4; assay type: cell-based; conditions: Homo sapiens; outline: as §2

Molecule `CN(C)CCN1Nc2c3ccccc3nc3c(C(=O)NCCCN(C)CCCNC(=O)c4ccc5c6c(c7ccccc7nc46)NN5CCN(C)C)ccc1c23` has an IC50 [1] of 4.4 nM, an IC50 (MKN-45) of 0.6 nM and a Resistance index (LoVo [2]) of 24. It also gave an IC50 (LoVo [3]) of 400 nM, a Binding site preference (Nucleic Acid) of 2.1 and a Growth (SNB-19 [4]) of -31%. For the same molecule, the IC50 (HCT-116) was 19 nM, the Growth (DU-145 [5]) was -23% and the Growth (DU-145 [6]) was 25%. It also gave a Growth [7] of -57%, a Growth [8] of 5% and a Growth [9] of 22%. The IC50 (LoVo [10]) was 3600 nM, the IC50 (PC-3) was 6 nM and the IC50 (LoVo [11]) was 1.1 nM. It also gave a Growth (SNB-19 [12]) of -7%, a Growth (SNB-19 [13]) of 40% and a Growth (786-0 [14]) of -48%. For the same molecule, the Growth (786-0 [15]) was 5%, the Growth (786-0 [16]) was 30% and the Growth (MCF7 [17]) was 2%. The Growth (MCF7 [18]) was 18%, the Growth (SW-620 [19]) was -45% and the Growth (SW-620 [20]) was 14%. It also gave a Growth (SW-620 [21]) of 37%, a Growth (NCI-H460 [22]) of -53% and a Growth (NCI-H460 [23]) of -6%. It also gave a Growth (NCI-H460 [24]) of 12%, a Growth (MOLT-4 [25]) of -27% and a Growth (MOLT-4 [26]) of 7%. It also gave a Growth (MOLT-4 [27]) of 28%, a Growth (OVCAR-4 [28]) of -40% and a Growth (OVCAR-4 [29]) of -17%. It also gave a Growth (OVCAR-4 [30]) of 41%, a Growth (DU-145 [31]) of -40% and an IC50 [32] of 150 nM. The IC50 [33] was 7.2 nM, the IC50 [34] was 6.8 nM and the IC50 [35] was 12 nM. For the same molecule, the IC50 (HT-29) was 3 nM, the Growth (MCF7 [36]) was -35% and the IC50 [37] was 12 nM.
Molecule `CN(C)CCn1c(=O)c2ccc(NCCCN(C)CCCNc3ccc4c(=O)n(CCN(C)C)c(=O)n5c6ccc([N+](=O)[O-])cc6c(=O)c3c45)c3c(=O)c4cc([N+](=O)[O-])ccc4n(c1=O)c23` has an IC50 [1] of 0.19 nM, an IC50 (MKN-45) of 0.29 nM and a Resistance index (LoVo [2]) of 9. It also gave an IC50 (LoVo [3]) of 67 nM, a Binding site preference (Nucleic Acid) of 2.4 and a Growth (SNB-19 [4]) of -66%. For the same molecule, the IC50 (HCT-116) was 1.1 nM, the Growth (DU-145 [5]) was -13% and the Growth (DU-145 [6]) was 35%. For the same molecule, the Growth [7] was -69%, the Growth [8] was -56% and the Growth [9] was 16%. For the same molecule, the IC50 (PC-3) was 4.5 nM, the IC50 [38] was 380 nM and the IC50 (LoVo [11]) was 7.6 nM. It also gave a Growth (SNB-19 [12]) of -25%, a Growth (SNB-19 [13]) of 37% and a Growth (786-0 [14]) of -63%. For the same molecule, the Growth (786-0 [15]) was -4%, the Growth (786-0 [16]) was 33% and the Growth (MCF7 [17]) was -2%. It also gave a Growth (MCF7 [18]) of 21%, a Growth (SW-620 [19]) of -16% and a Growth (SW-620 [20]) of 5%. The Growth (SW-620 [21]) was 42%, the Growth (NCI-H460 [22]) was -60% and the Growth (NCI-H460 [23]) was -36%. The Growth (NCI-H460 [24]) was 10%, the Growth (MOLT-4 [25]) was -50% and the Growth (MOLT-4 [26]) was -31%. It also gave a Growth (MOLT-4 [27]) of -2%, a Growth (OVCAR-4 [28]) of -65% and a Growth (OVCAR-4 [29]) of -54%. It also gave a Growth (OVCAR-4 [30]) of 31%, a Growth (DU-145 [31]) of -83% and an IC50 [32] of 42 nM. It also gave an IC50 [33] of 0.93 nM, an IC50 [34] of 1.3 nM and an IC50 [35] of 2.9 nM. For the same molecule, the IC50 (HT-29) was less than 0.1 nM, the Growth (MCF7 [36]) was -55% and the IC50 [37] was 11 nM.
